Bridge positions count the residues as written; N and C are the ends. Square brackets hold non-standard residues; d marks the D form. Peptide text beside a SMILES is read from it. Mpa = O=C(O)CCS
Target: Vasopressin V2 receptor (Sus scrofa) (UniProt P32307)
Assay: Affinity towards vasopressin receptor in porcine renal medullary membrane using [3H]LVP
Type: cell membranes
Details: Renal medulla
Procedure, shortened: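 Pig kidney medullary membrane preparation; displacement of [³H]LVP binding. IC50 taken as the ligand concentration giving 50% inhibition of binding; Kbind calculated by the competitive-inhibition equation Kbind = IC50/(1 + L/KD), with KD the dissociation constant of [³H]LVP.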

Chain of Vasopressin V2 receptor (Sus scrofa) (P32307 whole entry): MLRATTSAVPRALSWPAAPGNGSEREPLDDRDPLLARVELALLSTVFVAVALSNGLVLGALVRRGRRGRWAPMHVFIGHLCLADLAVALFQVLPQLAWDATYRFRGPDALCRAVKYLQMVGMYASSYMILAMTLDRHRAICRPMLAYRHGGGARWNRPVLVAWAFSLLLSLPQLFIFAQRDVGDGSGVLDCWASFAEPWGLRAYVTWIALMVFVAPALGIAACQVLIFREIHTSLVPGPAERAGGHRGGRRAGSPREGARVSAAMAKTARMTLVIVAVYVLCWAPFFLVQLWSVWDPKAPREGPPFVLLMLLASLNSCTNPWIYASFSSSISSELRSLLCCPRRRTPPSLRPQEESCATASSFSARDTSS

- K bind: > 1000 nM
Structure (SMILES): CC(C)[C@@H]1NC(=O)[C@H](Cc2ccccc2)NC(=O)[C@H](Cc2ccc(O)cc2)NC(=O)CCSSC[C@@H](C(=O)N[C@@H](CCCN=C(N)N)C(=O)N[C@@H](CCCN=C(N)N)C(N)=O)NC(=O)[C@H](CC(N)=O)NC1=O ([Mpa]YFVNCRR-NH2; disulfide 1-6)

From ChEMBL document CHEMBL1123570, “Potent vasopressin antagonists modified at the carboxy-terminal tripeptide tail” (J Med Chem, 1987)
